For series [1], the target named is T1, Sphingosine kinase 1 (Homo sapiens, UniProt Q9NYA1). The series is described as follows: Inhibition of human C-terminal His6-tagged SPHK1 expressed in fall armyworm sf9 cells assessed as reduction in S1P formation using sphingosine as substrate after 1 hr by FITC-based caliper assay.
In series [2] the target is T1, Sphingosine kinase 1. The series is described as follows: Inhibition of human C-terminal His6-tagged SPHK1 expressed in fall armyworm sf9 cells assessed as reduction in ADP formation using sphingosine as substrate preincubated for 15 mins followed by substrate addition after 1 hr by transcreener-based fluorescence polarization assay. For orientation: Fluorescence polarisation rises when a labelled molecule tumbles more slowly, as on binding a larger partner.

The target in the next series is T2, Sphingosine kinase 2 (Homo sapiens, UniProt Q9NRA0).
T2 sequence (Q9NRA0 whole entry): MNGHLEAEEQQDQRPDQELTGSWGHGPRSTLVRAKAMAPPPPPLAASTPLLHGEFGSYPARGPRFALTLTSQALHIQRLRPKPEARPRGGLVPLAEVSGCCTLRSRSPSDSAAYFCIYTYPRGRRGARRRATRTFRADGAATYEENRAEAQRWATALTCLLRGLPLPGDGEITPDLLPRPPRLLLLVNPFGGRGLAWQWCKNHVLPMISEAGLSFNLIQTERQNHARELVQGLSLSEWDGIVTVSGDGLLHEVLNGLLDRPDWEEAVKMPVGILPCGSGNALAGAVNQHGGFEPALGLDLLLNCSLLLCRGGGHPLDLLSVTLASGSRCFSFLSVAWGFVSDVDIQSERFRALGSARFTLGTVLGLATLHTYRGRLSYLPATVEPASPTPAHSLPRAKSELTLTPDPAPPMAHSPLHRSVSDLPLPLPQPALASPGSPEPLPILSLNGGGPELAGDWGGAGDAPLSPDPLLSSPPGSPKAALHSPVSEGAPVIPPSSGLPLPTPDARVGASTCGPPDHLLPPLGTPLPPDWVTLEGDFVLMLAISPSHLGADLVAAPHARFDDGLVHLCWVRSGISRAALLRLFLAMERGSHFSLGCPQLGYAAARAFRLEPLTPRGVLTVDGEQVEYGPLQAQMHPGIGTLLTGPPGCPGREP
The series is described as follows: Inhibition of SPHK2 (unknown origin) by FITC-based caliper assay. The essentials: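 Recombinant SphK2 enzyme assay measuring FITC-S1P formation, with product resolved by microfluidic mobility-shift separation. Dose-response gives IC50. Reported values are the mean of two or more independent assays.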

The target of series [3] is T1, Sphingosine kinase 1. The series can be described thus: Inhibition of SPHK1 in human MDA1483 cells using C17-sphingosine as substrate assessed as reduction in C17-S1P formation preincubated for 30 mins with substrate measured after 15 mins by LC-MS analysis. It counts as cell-based.
The target in series [4] is T1, Sphingosine kinase 1. The series is described as follows: Inhibition of SPHK1 in human whole-blood using C17-sphingosine as substrate assessed as reduction in C17-S1P production preincubated for 30 mins followed by substrate addition measured after 10 mins by MS analysis.
Series [5] in a line: Cytotoxicity in human MDA1483 cells at 50 uM by MTT assay. It counts as cell-based. The note with it: mda1483, 50 µM. In general terms: Tetrazolium dyes change colour on reduction, which living cells bring about.
For series [6], the target named is Sphingosine 1-phosphate receptor 3 (Homo sapiens, UniProt Q99500). The series can be described thus: Binding affinity to S1PR3 (unknown origin).
The target in series [7] is Sphingosine 1-phosphate receptor 5 (Homo sapiens, UniProt Q9H228). The series can be described thus: Binding affinity to S1PR5 (unknown origin).
Series [8] can be described thus: Solubility of the compound. The series is classed as physicochemical.
Series [9] has as its target Sphingosine kinase 1 (Homo sapiens, UniProt Q9NYA1, S225A). The series can be described thus: Binding affinity to human C-terminal His6-tagged SPHK1 S225A mutant expressed in fall armyworm sf9 cells after 1 hr by ITC analysis. (Isothermal titration calorimetry measures the heat released or taken up as one component is titrated into another.)

Structures are written as SMILES.

24 molecules from ChEMBL document CHEMBL4007442, “Discovery of a Potent and Selective Sphingosine Kinase 1 Inhibitor through the Molecular Combination of Chemotype-Distinct Screening Hits” (J Med Chem, 2017) can be followed below.

T1 sequence (Q9NYA1 whole entry): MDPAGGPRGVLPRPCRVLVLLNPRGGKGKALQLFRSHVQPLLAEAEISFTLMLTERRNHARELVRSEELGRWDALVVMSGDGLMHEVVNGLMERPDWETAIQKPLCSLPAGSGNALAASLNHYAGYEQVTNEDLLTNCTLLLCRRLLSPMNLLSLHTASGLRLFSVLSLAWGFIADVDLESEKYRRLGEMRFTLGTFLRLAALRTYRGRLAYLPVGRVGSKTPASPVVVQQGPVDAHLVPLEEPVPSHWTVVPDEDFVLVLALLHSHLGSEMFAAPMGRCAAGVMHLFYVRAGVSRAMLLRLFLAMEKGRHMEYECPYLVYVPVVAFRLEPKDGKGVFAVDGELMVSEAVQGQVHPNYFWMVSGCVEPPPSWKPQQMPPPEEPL
Chain of Sphingosine kinase 1 (Homo sapiens, UniProt Q9NYA1, S225A) (Q9NYA1 whole entry S225A): as the sequence (Q9NYA1 whole entry) above, with S225A counted along it
Chain of Sphingosine 1-phosphate receptor 3 (Q99500 whole entry): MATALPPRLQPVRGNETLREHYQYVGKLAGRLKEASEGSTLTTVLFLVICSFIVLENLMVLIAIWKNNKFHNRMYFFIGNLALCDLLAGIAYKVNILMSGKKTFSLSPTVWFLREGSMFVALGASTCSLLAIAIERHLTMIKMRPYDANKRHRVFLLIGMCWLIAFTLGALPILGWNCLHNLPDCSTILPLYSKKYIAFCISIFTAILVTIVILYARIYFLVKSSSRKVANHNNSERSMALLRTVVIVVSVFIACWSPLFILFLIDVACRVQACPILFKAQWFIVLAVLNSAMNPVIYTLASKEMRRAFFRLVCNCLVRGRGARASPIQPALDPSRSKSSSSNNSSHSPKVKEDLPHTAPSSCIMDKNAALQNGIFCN
Chain of Sphingosine 1-phosphate receptor 5 (Q9H228 whole entry): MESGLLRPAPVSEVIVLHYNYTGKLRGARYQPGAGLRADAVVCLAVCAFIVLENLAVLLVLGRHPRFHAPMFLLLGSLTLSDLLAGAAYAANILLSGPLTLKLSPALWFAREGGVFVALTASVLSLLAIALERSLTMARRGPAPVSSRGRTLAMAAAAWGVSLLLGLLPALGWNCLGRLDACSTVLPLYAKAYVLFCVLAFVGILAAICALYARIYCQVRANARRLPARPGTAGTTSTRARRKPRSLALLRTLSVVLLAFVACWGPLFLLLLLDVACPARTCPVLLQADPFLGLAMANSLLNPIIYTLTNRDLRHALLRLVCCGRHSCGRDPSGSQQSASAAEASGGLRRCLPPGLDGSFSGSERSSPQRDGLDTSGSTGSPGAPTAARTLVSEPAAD

For the molecule `Cc1cc(CS(=O)(=O)c2ccccc2)cc(OCc2ccc(CN3CC[C@H](O)C3)cc2)c1`, the IC50 at Sphingosine kinase 1 [1] came to 2.6 nM; at Sphingosine kinase 1 [2], 3 nM; against Sphingosine kinase 2, 443 nM; on Sphingosine kinase 1 [3], 0.03 nM; on Sphingosine kinase 1 [4] it was 5.2 nM.

Turning to `O=C(Nc1cccc(OCc2ccc(CN3CCC[C@@H]3CO)cc2)c1)c1ccccc1`, the IC50 at Sphingosine kinase 1 [1] was 9820 nM; at Sphingosine kinase 1 [2], 3670 nM; against Sphingosine kinase 2 it was 145 nM; on Sphingosine kinase 1 [3] it was 1200 nM; on Sphingosine kinase 1 [4], greater than 8800 nM.

As for `Cc1cc(CS(=O)(=O)c2ccccc2)cc(OCc2ccc(CN3CC[C@@H](O)C3)cc2)c1`, the IC50 at Sphingosine kinase 1 [2] is 28 nM; on Sphingosine kinase 1 [3] it was 30 nM.

For the molecule `Cc1nc2ccc(-c3ccc(CN4CCC[C@@H]4CO)cc3)cc2n1CCC1CCC1`, the results for the IC50 at Sphingosine kinase 1 [2] and on Sphingosine kinase 1 [3] were 8 nM and 4 nM, respectively.

On to `O=S(=O)(Cc1cccc(OCc2ccc(CN3CCC[C@@H]3CO)cc2)c1)c1ccccc1`, for which the IC50 on Sphingosine kinase 1 [1] stood at 2.4 nM; on Sphingosine kinase 1 [2], 2 nM; against Sphingosine kinase 2 it was 164 nM; on Sphingosine kinase 1 [3] it was 0.3 nM; at Sphingosine kinase 1 [4], 35 nM.

In the case of `Cc1cc(CS(=O)(=O)c2ccccc2)cc(OCc2ccc3[nH]c(N)nc3c2)c1`, the IC50 at Sphingosine kinase 1 [1] is 1400 nM; on Sphingosine kinase 1 [2], 1700 nM; at Sphingosine kinase 2, 39600 nM; at Sphingosine kinase 1 [3], 180 nM; in series [6], greater than 10 µM; in [7], greater than 10 µM. Further, in series [5], the Activity entry is “Non-Toxic”. Further, the solubility result in series [8] is on record as “Insoluble”.

Consider `Cc1nc2ccc(-c3ccc(CN4CCC[C@@H]4CO)cc3)cc2n1Cc1ccccc1`, for which the IC50 on Sphingosine kinase 1 [2] stood at 440 nM; on Sphingosine kinase 1 [3], 250 nM.

`CS(=O)(=O)Cc1cccc(OCc2ccc(CN3CCC[C@@H]3CO)cc2)c1`: the IC50 on Sphingosine kinase 1 [2] was 439 nM; on Sphingosine kinase 1 [3], 519 nM.

`Cc1nc2ccc(-c3ccc(CN4CCC[C@@H]4CO)cc3)cc2n1CCC(C)C`: the half-inhibitory concentration (IC50) at Sphingosine kinase 1 [2] was 7 nM; at Sphingosine kinase 1 [3], 4 nM.

For the molecule `Cc1nc2ccc(-c3ccc(CN4CCC[C@@H]4CO)cc3)cc2n1C[C@H]1CCCO1`, the IC50 on Sphingosine kinase 1 [1] was found to be 870 nM; on Sphingosine kinase 1 [2], 190 nM; on Sphingosine kinase 2, 46000 nM; at Sphingosine kinase 1 [3] it was 81 nM. Binding at Sphingosine kinase 1 [9] was characterised by a dissociation constant (Kd) of 2.9 µM.

As to `Cc1nc2ccc(-c3ccc(CN4CCCC4)cc3)cc2n1C[C@H]1CCCO1`, the IC50 at Sphingosine kinase 1 [2] was greater than 100000 nM.

In the case of `Cc1nc2ccc(-c3ccc(CN4CCC[C@@H]4CO)cc3)cc2n1CC(C)C`, the IC50 was 290 nM at Sphingosine kinase 1 [2] and 440 nM at Sphingosine kinase 1 [3].

With `Cc1nc2ccc(-c3ccc(CN4CCC[C@@H]4CO)cc3)cc2n1C[C@@H]1CCCO1`, the IC50 on Sphingosine kinase 1 [1] is 12700 nM; at Sphingosine kinase 1 [2], 4600 nM; against Sphingosine kinase 2, greater than 100000 nM; at Sphingosine kinase 1 [3], 2100 nM. Besides, binding on Sphingosine kinase 1 [9] was put at a Kd of 12 µM.

Regarding `CC(C)c1cccc(OCc2ccc(CN3CCC[C@@H]3CO)cc2)c1`, the IC50 on Sphingosine kinase 1 [1] was 4.8 nM; at Sphingosine kinase 1 [2] it was 0.8 nM; on Sphingosine kinase 2, less than 1.7 nM; at Sphingosine kinase 1 [3], 0.6 nM; on Sphingosine kinase 1 [4], 19 nM.

In the case of `Cc1nc2ccc(-c3ccc(CN4CCC[C@@H]4CO)cc3)cc2n1CC1CCCC1`, the IC50 at Sphingosine kinase 1 [2] worked out at 11 nM; on Sphingosine kinase 1 [3] it was 10 nM.

As for `O=S(=O)(Cc1cccc(OCc2ccc(CN3CCC[C@@H]3CO)cc2)c1)C1CC1`, the IC50 on Sphingosine kinase 1 [1] is 40.4 nM; at Sphingosine kinase 1 [2], 10 nM; at Sphingosine kinase 2 it was 164 nM; at Sphingosine kinase 1 [3], 1.7 nM; on Sphingosine kinase 1 [4], 1470 nM.

In the case of `OC[C@H]1CCCN1Cc1ccc(COc2cccc(C3CCCCC3)c2)cc1`, the IC50 on Sphingosine kinase 1 [1] is less than 1.7 nM; at Sphingosine kinase 1 [2] it was 0.7 nM; against Sphingosine kinase 2 it was less than 1.7 nM; on Sphingosine kinase 1 [3], 0.03 nM; on Sphingosine kinase 1 [4], 1.5 nM.

Take `Cc1cc(CS(=O)(=O)c2ccccc2)cc(OCc2ccc(CN3C[C@@H](O)[C@@H](O)C3)cc2)c1`: the IC50 on Sphingosine kinase 1 [1] worked out at 3.9 nM; at Sphingosine kinase 1 [2], 3.9 nM; at Sphingosine kinase 2, 7230 nM; on Sphingosine kinase 1 [3], 1 nM; on Sphingosine kinase 1 [4] it was 38 nM.

As for `Cc1nc(-c2cccc(OCc3ccc(CN4CCC[C@@H]4CO)cc3)c2)no1`, the IC50 on Sphingosine kinase 1 [1] came out at 25 nM; at Sphingosine kinase 1 [2] it was 4.5 nM; against Sphingosine kinase 2, 2.4 nM; on Sphingosine kinase 1 [3], 1.7 nM; at Sphingosine kinase 1 [4], 173 nM.

For `Cc1cc(CS(=O)(=O)c2ccccc2)cc(OCc2ccc(CNCCO)cc2)c1`, the IC50 amounted to 14.6 nM on Sphingosine kinase 1 [1], 5.3 nM at Sphingosine kinase 1 [2], 35100 nM on Sphingosine kinase 2 and 3.5 nM on Sphingosine kinase 1 [3].

Take `Cc1nc2ccc(-c3ccc(CN4CCC[C@H]4CO)cc3)cc2n1C[C@@H]1CCCO1`: the IC50 at Sphingosine kinase 1 [1], on Sphingosine kinase 1 [2], on Sphingosine kinase 2 and on Sphingosine kinase 1 [3] was greater than 100000 nM in each case.

For `Cc1cc(CS(=O)(=O)c2ccccc2)cc(OCc2ccc(CN3C[C@@H](O)[C@H](O)C3)cc2)c1`, the IC50 was determined as 2 nM on Sphingosine kinase 1 [1]; 2 nM at Sphingosine kinase 1 [2]; 465 nM at Sphingosine kinase 2; 0.17 nM on Sphingosine kinase 1 [3]; 6.4 nM on Sphingosine kinase 1 [4].

For the molecule `Cc1nc2ccc(-c3ccc(CN4CCC[C@H]4CO)cc3)cc2n1C[C@H]1CCCO1`, the IC50 is greater than 100000 nM at Sphingosine kinase 1 [1], 31000 nM on Sphingosine kinase 1 [2], greater than 100000 nM against Sphingosine kinase 2 and 9800 nM at Sphingosine kinase 1 [3].

Take `Cc1cc(CS(=O)(=O)c2ccccc2)cc(OCc2ccc3[nH]cnc3c2)c1`: the IC50 was 48000 nM on Sphingosine kinase 1 [1], 48000 nM at Sphingosine kinase 1 [2] and 27000 nM on Sphingosine kinase 1 [3].

As a reminder, the IC50 is the concentration that gives 50% inhibition. One may read the Kd as the equilibrium constant for the complex coming apart. Lower therefore signals tighter binding.
